Results taken from ChEMBL document CHEMBL3352402, “Pharmacological evaluation and docking studies of α,β-unsaturated carbonyl based synthetic compounds as inhibitors of secretory phospholipase A₂, cyclooxygenases, lipoxygenase and proinflammatory cytokines” (Bioorg Med Chem, 2014).
Active and inactive are the calls of the source. The rule behind the calls is not given here.

What was measured:
[1] = target: T1, Prostaglandin G/H synthase 1 (Ovis aries, UniProt P05979); experiment: Inhibition of ovine COX1 using arachidonic acid substrate assessed as PGE2 production ELISA method after 2 mins
T1 sequence (P05979 whole entry): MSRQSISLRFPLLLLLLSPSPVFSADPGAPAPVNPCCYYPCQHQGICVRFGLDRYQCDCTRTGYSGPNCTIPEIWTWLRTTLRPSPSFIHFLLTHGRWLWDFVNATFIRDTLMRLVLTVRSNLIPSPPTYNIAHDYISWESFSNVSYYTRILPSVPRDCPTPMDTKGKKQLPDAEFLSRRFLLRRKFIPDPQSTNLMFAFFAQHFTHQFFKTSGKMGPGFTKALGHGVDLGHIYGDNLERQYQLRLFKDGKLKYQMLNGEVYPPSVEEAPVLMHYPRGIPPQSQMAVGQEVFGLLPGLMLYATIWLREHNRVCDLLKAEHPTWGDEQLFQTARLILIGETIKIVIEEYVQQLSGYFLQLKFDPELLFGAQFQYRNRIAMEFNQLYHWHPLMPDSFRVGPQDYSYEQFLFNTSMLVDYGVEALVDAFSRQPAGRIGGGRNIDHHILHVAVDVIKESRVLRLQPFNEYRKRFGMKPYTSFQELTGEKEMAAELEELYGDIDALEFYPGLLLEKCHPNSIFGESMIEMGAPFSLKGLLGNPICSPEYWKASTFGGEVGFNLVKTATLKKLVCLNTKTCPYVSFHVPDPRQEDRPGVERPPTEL

[2] = target: T2, Prostaglandin G/H synthase 2 (Homo sapiens, UniProt P35354); experiment: Inhibition of human recombinant COX2 using arachidonic acid substrate assessed as PGE2 production ELISA method after 2 mins
T2 sequence (P35354 whole entry): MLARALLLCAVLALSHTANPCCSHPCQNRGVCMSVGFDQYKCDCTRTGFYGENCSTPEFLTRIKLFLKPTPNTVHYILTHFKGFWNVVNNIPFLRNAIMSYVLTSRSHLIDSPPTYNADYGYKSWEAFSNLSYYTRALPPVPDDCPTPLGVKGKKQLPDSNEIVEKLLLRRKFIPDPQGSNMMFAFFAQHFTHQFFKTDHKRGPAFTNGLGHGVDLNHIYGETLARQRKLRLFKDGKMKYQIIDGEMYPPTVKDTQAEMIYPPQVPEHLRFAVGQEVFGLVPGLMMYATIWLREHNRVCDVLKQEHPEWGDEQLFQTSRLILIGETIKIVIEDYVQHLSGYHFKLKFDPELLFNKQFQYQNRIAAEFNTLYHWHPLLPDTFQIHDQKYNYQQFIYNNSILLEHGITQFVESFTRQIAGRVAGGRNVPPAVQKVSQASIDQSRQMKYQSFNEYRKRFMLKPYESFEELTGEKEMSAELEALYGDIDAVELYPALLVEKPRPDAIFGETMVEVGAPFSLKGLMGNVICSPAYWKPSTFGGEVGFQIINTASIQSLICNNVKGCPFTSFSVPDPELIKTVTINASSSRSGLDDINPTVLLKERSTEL

[3] = Inhibition of sPLA2-V (unknown origin) using substrate 1,2-bis(heptanoylthio)-glycerophosphocholine by Ellman's method based photometric assay; design: species or system Homo sapiens
[4] = test system: RAW264.7; experiment: Immunostimulatory activity in mouse RAW264.7 cells assessed as stimulation of IL6 release at 10 uM per-treated with compound for 2 hrs before LPS challenge for 22 hrs by ELISA method; assay type: functional, cell-based
Method in brief: (§1)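 RAW 264.7 macrophages grown in DMEM with 10% heat-inactivated FBS and 1% Pen Strep, 37°C, 5% CO2. Pretreated 2 h with compound (10 µM) or vehicle, then LPS (0.5 µg/ml, in PBS) 22 h. Medium was centrifuged and cytokine measured by mouse ELISA. Levels were normalized to total protein of the cell pellet and expressed as percent of LPS control. Triplicates, mean ± SEM.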

[5] = test system: RAW264.7; experiment: Immunostimulatory activity in mouse RAW264.7 cells assessed as stimulation of TNFalpha expression at 10 uM per-treated with compound for 2 hrs before LPS challenge for 22 hrs by ELISA method; assay type: functional, cell-based; method in brief: as §1
[6] = target: Lipoxygenase (Glycine max, UniProt Q39829); experiment: (§2) Inhibition of soybean lipoxygenase after 5 mins by colorimetric assay
Method in brief: (§3)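 Purified soybean lipoxygenase resuspended in 0.1 M Tris-HCl, pH 7. Enzyme plus test sample was started with substrate (dissolved in KOH, diluted to 1 mM) at room temperature for 5 min. Chromogen was added for 5 min to stop the reaction, then absorbance read at 490 nm. Activity is relative to enzyme plus substrate alone.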

[7] = target: Lipoxygenase (Glycine max) (UniProt Q39829); experiment: as §2; method in brief: as §3
[8] = target: Lipoxygenase (Glycine max) (UniProt Q39829); experiment: Inhibition of soybean lipoxygenase at 40 ug/mL after 5 mins by colorimetric assay
[9] = test system: RAW264.7; experiment: Inhibition of IL6 release in mouse RAW264.7 cells at 10 uM per-treated with compound for 2 hrs before LPS challenge for 22 hrs by ELISA method; assay type: functional; method in brief: as §1
[10] = test system: RAW264.7; experiment: Inhibition of TNFalpha expression in mouse RAW264.7 cells at 10 uM per-treated with compound for 2 hrs before LPS challenge for 22 hrs by ELISA method; assay type: functional

| IC50 [1] | IC50 [2] | IC50 [3] | IC50 [6] | inhibition [7] | inhibition [8] | SMILES | Activity [4] | Activity [5] | inhibition at 10 µM [9] | inhibition at 10 µM [10] |
| --- | --- | --- | --- | --- | --- | --- | --- | --- | --- | --- |
| 2.22 µM | 19.3 µM | 37.3 µM | – | – | – | CCOC(OCC)c1ccc(/C=C2\Cc3ccccc3C2=O)cc1 | – | – | – | – |
| 21.5 µM | 28 µM | 37.6 µM | – | – | – | CN(C)c1ccc(/C=C2\CCc3ccccc3C2=O)c([N+](=O)[O-])c1 | Active | – | – | – |
| 69.2 µM | > 100 µM | 11.2 µM | – | – | – | CN1C/C(=C\c2ccc(N3CCCC3)cc2)C(=O)/C(=C/c2ccc(N3CCCC3)cc2)C1 | – | – | – | – |
| 33.5 µM | > 100 µM | 54.2 µM | – | – | – | O=C1/C(=C/c2ccc(N3CCCC3)cc2)CCc2ccccc21 | – | – | – | – |
| 51.3 µM | 57.2 µM | 19.2 µM | – | – | – | O=C1/C(=C/c2ccc(N3CCCC3)cc2)CN(Cc2ccccc2)C/C1=C\c1ccc(N2CCCC2)cc1 | – | – | – | – |
| 3.17 µM | > 100 µM | 17.8 µM | – | – | – | CCOC(OCC)c1ccc(/C=C2\CN(Cc3ccccc3)C/C(=C\c3ccc(C(OCC)OCC)cc3)C2=O)cc1 | – | – | – | – |
| – | 54.6 µM | 67.3 µM | – | – | – | O=C1/C(=C/c2ccc(N3CCCC3)cc2)Cc2ccccc21 | Active | Active | – | – |
| 29.3 µM | 37.7 µM | 22.2 µM | 157 µM | – | – | CN(C)c1ccc(/C=C/C(=O)C2CCc3ccccc3C2=O)c([N+](=O)[O-])c1 (stereo unspecified) | – | – | – | – |
| 29.7 µM | – | 10.1 µM | 59.5 µM | Dose-dependent effect | 68.3% | COc1cc(/C=C/C(=O)CC(=O)/C=C/c2ccc(O)c(OC)c2)ccc1O [CURCUMIN] | – | – | – | – |
| 0.67 µM | 7.88 µM | 4.19 µM | 39.5 µM | – | – | CN(C)c1ccc(/C=C2\CNC/C(=C\c3ccc(N(C)C)cc3[N+](=O)[O-])C2=O)c([N+](=O)[O-])c1 | – | – | 76% | 73% |
| – | > 100 µM | 12.1 µM | – | – | – | O=C1/C(=C/c2ccc(N3CCCC3)cc2)CNC/C1=C\c1ccc(N2CCCC2)cc1 | – | – | – | – |
| 9.91 µM | 14.8 µM | 28 µM | – | – | – | CN(C)c1ccc(/C=C2\Cc3ccccc3C2=O)c([N+](=O)[O-])c1 | – | – | – | – |
| – | > 100 µM | 38.4 µM | – | – | – | CN(C)c1ccc(/C=C2\CC/C(=C\c3ccc(N(C)C)cc3[N+](=O)[O-])C2=O)c([N+](=O)[O-])c1 | – | – | – | – |
| – | – | – | 9.23 µM | – | – | CC(Cc1ccc(O)c(O)c1)C(C)Cc1ccc(O)c(O)c1 (stereo unspecified) [NORDIHYDROGUAIARETIC ACID] | – | – | – | – |
| 33.5 µM | 54.3 µM | 28.3 µM | – | – | – | O=C1/C(=C/c2ccc(N3CCCC3)cc2)CCC/C1=C\c1ccc(N2CCCC2)cc1 | – | – | – | – |
| 0.42 µM | > 100 µM | 11.2 µM | 29.3 µM | – | – | CN(C)c1ccc(/C=C2/CCC/C(=C\c3ccc(N(C)C)cc3[N+](=O)[O-])C2=O)c([N+](=O)[O-])c1 | – | – | – | – |
| – | 38.2 µM | 4.21 µM | 65.6 µM | – | 67.6% | CCOC(OCC)c1ccc(/C=C2\CN(C)C/C(=C\c3ccc(C(OCC)OCC)cc3)C2=O)cc1 | – | – | 76% | 73% |

| IC50 [1] | IC50 [2] | IC50 [3] | IC50 [6] | inhibition [7] | inhibition [8] | SMILES | Activity [4] | Activity [5] | inhibition at 10 µM [9] | inhibition at 10 µM [10] |
| --- | --- | --- | --- | --- | --- | --- | --- | --- | --- | --- |
| 37.8 µM | 46.2 µM | 55.7 µM | – | – | – | O=C1/C(=C/c2ccc(N3CCCC3)cc2)CC/C1=C\c1ccc(N2CCCC2)cc1 | – | Active | – | – |
| – | – | 0.61 µM | – | – | – | C[C@@H]1C[C@H]2[C@@H]3CCC4=CC(=O)C=C[C@]4(C)[C@@]3(F)[C@@H](O)C[C@]2(C)[C@@]1(O)C(=O)CO [DEXAMETHASONE] | – | – | – | – |
| 39.4 µM | > 100 µM | 15.2 µM | – | – | – | O=C1/C(=C/c2ccc(N3CCCC3)cc2)COC/C1=C\c1ccc(N2CCCC2)cc1 | – | – | – | – |
| – | 27.7 µM | 7.14 µM | 88.4 µM | – | – | CCOC(OCC)c1ccc(/C=C2\CNC/C(=C\c3ccc(C(OCC)OCC)cc3)C2=O)cc1 | – | – | 91% | 91% |
| – | > 100 µM | 58.2 µM | – | – | – | CCOC(OCC)c1ccc(/C=C2\CCc3ccccc3C2=O)cc1 | – | Active | – | – |
| – | 11.2 µM | 8.76 µM | 91 µM | – | – | CCOC(OCC)c1ccc(/C=C2\COC/C(=C\c3ccc(C(OCC)OCC)cc3)C2=O)cc1 | – | – | – | 73% |
| – | 61.2 µM | 44.1 µM | – | – | – | O=C(/C=C/c1ccc(N2CCCC2)cc1)C1CCc2ccccc2C1=O (stereo unspecified) | Active | – | – | – |
| – | 14.8 µM | – | – | – | – | CCOC(OCC)c1ccc(/C=C2\CC/C(=C\c3ccc(C(OCC)OCC)cc3)C2=O)cc1 | – | – | – | – |
| 3.96 µM | 15 µM | 18.2 µM | 103 µM | – | – | CN(C)c1ccc(/C=C/C(=O)/C=C/c2ccc(N(C)C)cc2[N+](=O)[O-])c([N+](=O)[O-])c1 | – | – | 76% | – |
| 0.72 µM | 18.6 µM | 7.79 µM | 44.7 µM | – | – | CN(C)c1ccc(/C=C2\COC/C(=C\c3ccc(N(C)C)cc3[N+](=O)[O-])C2=O)c([N+](=O)[O-])c1 | – | – | 76% | 73% |
| 14.6 µM | 19.2 µM | 15.2 µM | 211 µM | – | – | CN(C)c1ccc(/C=C2\CN(Cc3ccccc3)C/C(=C\c3ccc(N(C)C)cc3[N+](=O)[O-])C2=O)c([N+](=O)[O-])c1 | – | – | – | – |
| – | 17.4 µM | 12.6 µM | 83.1 µM | – | – | CCOC(OCC)c1ccc(/C=C2\CCC/C(=C\c3ccc(C(OCC)OCC)cc3)C2=O)cc1 | – | – | – | – |
| 1.22 µM | 9.12 µM | 2.19 µM | 38.3 µM | – | – | CN1C/C(=C\c2ccc(N(C)C)cc2[N+](=O)[O-])C(=O)/C(=C/c2ccc(N(C)C)cc2[N+](=O)[O-])C1 | – | – | 91% | 91% |
| 3.22 µM | 31.5 µM | 19.2 µM | 210 µM | – | – | CCOC(OCC)c1ccc(/C=C/C(=O)/C=C/c2ccc(C(OCC)OCC)cc2)cc1 | – | – | 76% | – |
| 49.3 µM | 69.8 µM | 29.3 µM | – | – | – | O=C(/C=C/c1ccc(N2CCCC2)cc1)/C=C/c1ccc(N2CCCC2)cc1 | – | – | – | – |
| 1.12 µM | 13.3 µM | 27.7 µM | 52.2 µM | 69.5% | 69.5% | CCOC(OCC)c1ccc(/C=C/C(=O)C2CCc3ccccc3C2=O)cc1 (stereo unspecified) | – | – | – | – |
